The Ki is the dissociation constant of the complex between target and ligand, obtained from inhibition or displacement.

Experiment [1] has as its system TA3. Briefly: Growth inhibition of mouse TA3 cells at 10^-4 M after 3 days incubation in presence of 10^-7 M pyridoxal. Format: functional.
Experiment [2] concerns TA3. Briefly: Growth inhibition of mouse TA3 cells after 3 days incubation in presence of 10^-7 M pyridoxal. To be noted: for IC50: Mus musculus, TA3, 72 h, read-out: ID50 (the source's name). Format: functional. A digest of the protocol:
(§1)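 Mouse mammary adenocarcinoma TA3 cells were grown in stationary upright tubes with 10% horse serum and pyridoxal at 10⁻⁷ M (minimal growth) or 10⁻⁵ M. The inoculum was 50 000 cells, with compound added in an equal volume of medium. Cells were incubated for 3 days, and growth was read by protein assay. Five tubes were used per concentration, with repeats for active compounds. The 50% inhibitory concentration was derived.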

Experiment [3] deals with TA3. Briefly: Growth inhibition of mouse TA3 cells after 3 days incubation in presence of 10^-5 M pyridoxal. In kind it is functional. A digest of the protocol: as §1
The target of another experiment is T1, Pyridoxal kinase (Homo sapiens, UniProt O00764).
T1 sequence (O00764 whole entry): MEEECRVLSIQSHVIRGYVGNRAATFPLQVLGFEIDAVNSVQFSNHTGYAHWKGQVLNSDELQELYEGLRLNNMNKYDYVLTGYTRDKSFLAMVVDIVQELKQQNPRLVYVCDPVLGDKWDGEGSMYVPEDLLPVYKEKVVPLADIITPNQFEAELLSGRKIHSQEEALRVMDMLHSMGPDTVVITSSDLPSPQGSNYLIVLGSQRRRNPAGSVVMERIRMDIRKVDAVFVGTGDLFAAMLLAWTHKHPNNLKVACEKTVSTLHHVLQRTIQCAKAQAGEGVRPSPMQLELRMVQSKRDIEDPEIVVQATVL
Briefly: Noncompetitive inhibition of pyridoxal phosphokinase (unknown origin) using ATP-gamma-[32P].

SMILES strings stand for the structures. The source made the active and inactive calls. The rule behind the calls is not given here.

As for `Cc1c(CO)cnc(CO)c1O`, the inhibition result in the experiment on TA3 [1] is “inactive”. With `Cc1c(CO)cnc(C=O)c1O`, the figures for the ID50 with TA3 [2] and in the experiment on TA3 [3] were 6 ×10⁻⁵ M and 1.6 ×10⁻⁴ M, respectively. As for `C=Cc1ncc(COP(=O)(O)O)c(C=C)c1O`, the inhibition result in the experiment with TA3 [1] is “inactive”. With `C=Cc1ncc(COP(=O)(O)O)c(C)c1O`, the ID50 in the experiment on TA3 [2] was 3.8 ×10⁻⁵ M; in the experiment with TA3 [3] it was 1.8 ×10⁻⁴ M. Consider `Cc1ncc(CO)c(C)c1O`, for which the ID50 in the experiment on TA3 [2] turned out to be 6.8 ×10⁻⁸ M. Besides, the inhibition result in the experiment on TA3 [3] is “inactive”. As to `C=Cc1ncc(CO)c(C)c1O.Cl`, in the experiment on TA3 [2], the IC50 came out at 3 µM. The Ki at Pyridoxal kinase was 68.1 µM. Further, in the experiment on TA3 [3], the ID50 is on record as 3.2 ×10⁻⁵ M. For `C=Cc1ncc(CO)c(C=C)c1O.Cl`, in the experiment on TA3 [2], the IC50 is 6.8 µM. Also, the ID50 with TA3 [3] stood at 3.2 ×10⁻⁵ M. For the molecule `C=Cc1c(CO)cnc(CO)c1O`, the inhibition entry in the experiment with TA3 [1] was “inactive”. With `C=Cc1ncc(CO)c(CO)c1O`, the IC50 in the experiment on TA3 [2] was determined as 9.4 µM. In addition, the inhibition entry with TA3 [3] is “Active”. For `C=Cc1c(CO)cnc(C)c1O`, the IC50 with TA3 [2] worked out at 0.0025 µM. In addition, the inhibition entry in the experiment on TA3 [3] is “inactive”. Taken in the same sequence, the figures for `Cc1c(CO)cnc(/C=N/NC(N)=S)c1O` were 2.7 µM and “Active”. For the molecule `Cc1c(CO)cnc(/C=N/O)c1O`, in the experiment on TA3 [1], the “inhibition (INH)” value is on record as 40%.

These data come from ChEMBL document CHEMBL3243952, “Antagonists of vitamin B6. Simultaneous and stepwise modification of the 2 and 4 positions” (J Med Chem, 1977).
